Data on 20 molecules can be found in ChEMBL document CHEMBL1121840, “Synthesis and antiinflammatory activity of 2,2'-diaminobiphenyl derivatives” (J Med Chem, 1981).

In series [1] the test system is Rattus norvegicus. As to the kind of experiment: Compound was tested for antiinflammatory activity in rats by adjuvant arthritis test after peroral administration of 50 mg/kg dose; no significant effect. The format is functional, organism-based. Also noted: dose 50 mg/kg.
Series [2] relates to Rattus norvegicus. Kind of series: Compound was tested for antiinflammatory activity in rats by carrageenam edema test after peroral administration of 200 mg/kg dose. It is filed as functional. The note with it: route oral. The essentials: (§1)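 CD-COBS rats, both sexes. The drug was given orally as a suspension in 1% acacia gum (10 mL/kg), then carrageenan foot edema was induced per Winter et al. Read-out was % inhibition of edema; N = 5 rats per group; Dunnet's test. "No significant effect" means inhibition below 15%.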

The test system of series [3] is Rattus norvegicus. As to the kind of experiment: Compound was tested for antiinflammatory activity in rats by adjuvant arthritis test after peroral administration of 50 mg/kg dose. The note with it: route oral. It is filed as functional.
The test system of series [4] is Rattus norvegicus. As to the kind of experiment: Compound was tested for antiinflammatory activity in Rat by carrageenam edema test after peroral administration of 200 mg/kg dose. The format is functional. The following applies: route oral. A digest of the protocol: as §1
The test system of series [5] is Rattus norvegicus. Kind of series: Compound was tested for antiinflammatory activity in rat by adjuvant arthritis test after peroral administration of 50 mg/kg dose; no significant effect. Also noted: dose 50 mg/kg. It is filed as functional, organism-based.
The subject of series [6] is Rattus norvegicus. Kind of series: Compound was tested for antiinflammatory activity in rats by carrageenam edema test after peroral administration of 200 mg/kg dose; no significant effect. The format is functional, organism-based. Also noted: dose 200 mg/kg. A digest of the protocol: as §1
In series [7] the test system is Rattus norvegicus. Kind of series: Compound was tested for antiinflammatory activity in rat by carrageenam edema test after peroral administration of 200 mg/kg dose; no significant effect. It is filed as functional, organism-based. Also noted: dose 200 mg/kg. The essentials:
as §1

Series [8] relates to Rattus norvegicus. As to the kind of experiment: Compound was tested for antiinflammatory activity in rat by adjuvant arthritis test after peroral administration of 50 mg/kg dose. The format is functional. The following applies: route oral.
Series [9] deals with Rattus norvegicus. Kind of series: Compound was tested for antiinflammatory activity in rats adjuvant arthritis test after peroral administration of 50 mg/kg dose. The format is functional. The note with it: route oral.
Series [10] in a line: Compound was tested for lethal dose in mice after oral administration. It is filed as ADME, organism-based. The note with it: mouse, in vivo. The essentials: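 CD1 mice of both sexes given single oral dose of compound suspended in 1% acacia gum (20 mL/kg); LD50 calculated by probit method.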
The test system of series [11] is Rattus norvegicus. Kind of series: Compound was tested for antiinflammatory activity in rats by carrageenam induced pleurisy test at dose of 200 mg/kg, po. The format is functional. A digest of the protocol: (§2)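 Rats were dosed orally (1% acacia gum suspension) at 48, 24 and 1 h before intrapleural carrageenan, per Di Rosa et al. Pleural exudate was assessed 6 h later as % reduction in volume and in leucocytes; N = 8 rats per group; Dunnet's test.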

The subject of series [12] is Rattus norvegicus. As to the kind of experiment: Compound was tested for antiinflammatory activity in rats by carrageenam induced pleurisy test at dose of 200 mg/kg, po,% reduction in leucocytes. The format is functional. The essentials:
as §2

The test system of a further series is Mus musculus. Kind of series: Compound was tested for analgesic activity in mice by phenylquinone writhing test at dose of 200 mg/kg, po. The format is functional. A digest of the protocol:
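Female mice received the drug orally in 1% acacia gum suspension (20 mL/kg) 1 h before i.p. 0.2 mL of 0.2% phenylquinone. Animals were caged individually and abdominal contractions counted over 20 min after injection; N = 4 mice per group; Dunnet's test.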

Series [13] has as its system Rattus norvegicus. Kind of series: Compound was tested for antiinflammatory activity in rat by carrageenam edema test after peroral administration of 200 mg/kg dose. It is filed as functional. The following applies: route oral. A digest of the protocol: as §1

Turning to `CCNc1ccccc1-c1ccccc1NC(=O)Cc1ccc(O)cc1`, in the series on Rattus norvegicus [1], the inhibition result is “No significant effect”. In addition, in the series on Rattus norvegicus [2], the inhibition in vivo at 200 mg/kg was found to be 45%.
As to `CNc1ccccc1-c1ccccc1NC(=O)Cc1ccc(OC)cc1`, testing at 200 mg/kg in the series on Rattus norvegicus [2] gave an inhibition in vivo of 20%. The inhibition in vivo at 50 mg/kg in the series with Rattus norvegicus [3] is 22%.
Molecule `CN(C)CCNc1ccccc1-c1ccccc1NC(=O)Cc1ccc([N+](=O)[O-])cc1` gave an inhibition in vivo at 200 mg/kg with Rattus norvegicus [4] of 54%. For the same molecule, the inhibition result in the series with Rattus norvegicus [5] is “No significant effect”.
`CCN(CC)CCCNc1ccccc1-c1ccccc1NC(=O)Cc1ccc([N+](=O)[O-])cc1`: the inhibition result in the series with Rattus norvegicus [6] was “No significant effect”. Besides, in the series with Rattus norvegicus [3], the inhibition in vivo at 50 mg/kg stood at 16%.
Consider `CN(C)CCCNc1ccccc1-c1ccccc1NC(=O)Cc1ccc([N+](=O)[O-])cc1`, for which the inhibition entry with Rattus norvegicus [7] was “No significant effect”. The inhibition in vivo at 50 mg/kg in the series on Rattus norvegicus [8] is 24%.
Consider `CN(C)CCCNc1ccccc1-c1ccccc1NC(=O)Cc1ccc(Cl)cc1`, for which the inhibition entry with Rattus norvegicus [6] is “No significant effect”. The inhibition in vivo at 50 mg/kg in the series with Rattus norvegicus [3] was 30%.
As for `CCNc1ccccc1-c1ccccc1NC(=O)Cc1ccccc1`, in the series on Rattus norvegicus [1], the inhibition result was “No significant effect”. Also, the inhibition in vivo at 200 mg/kg in the series on Rattus norvegicus [2] came out at 30%.
Consider `Nc1ccccc1-c1ccccc1NC(=O)Cc1ccc(O)cc1`, for which, in the series with Rattus norvegicus [1], the inhibition entry was “No significant effect”. Further, the inhibition in vivo at 200 mg/kg in the series on Rattus norvegicus [2] turned out to be 37%.
As for `CCN(CC)CCCNc1ccccc1-c1ccccc1NC(=O)Cc1ccc(Cl)cc1`, the inhibition entry with Rattus norvegicus [6] was “No significant effect”. For the same molecule, in the series on Rattus norvegicus [3], the inhibition in vivo at 50 mg/kg was found to be 29%.
As for `CN(C)CCNc1ccccc1-c1ccccc1NC(=O)Cc1ccc(N)cc1`, the inhibition result in the series with Rattus norvegicus [1] is “No significant effect”. The same molecule had an inhibition in vivo at 200 mg/kg in the series on Rattus norvegicus [2] of 16%.
As to `CCCCC1C(=O)N(c2ccccc2)N(c2ccccc2)C1=O` [PHENYLBUTAZONE], the inhibition in vivo at 200 mg/kg was 42% in the series on Rattus norvegicus [2] and 45% in the series with Mus musculus. Moreover, in the series on Rattus norvegicus [9], the inhibition in vivo at 50 mg/kg stood at 66%. The LD50 in series [10] is 650 mg/kg. The Reduction is recorded as 43% in the series with Rattus norvegicus [11] and 35% with Rattus norvegicus [12].
With `COc1ccc(CC(=O)Nc2ccccc2-c2ccccc2NCCN(C)C)cc1`, the inhibition entry in the series on Rattus norvegicus [1] was “No significant effect”. Besides, the inhibition in vivo at 200 mg/kg in the series with Rattus norvegicus [2] turned out to be 65%.
For `CNc1ccccc1-c1ccccc1NC(=O)Cc1ccc([N+](=O)[O-])cc1`, the inhibition entry with Rattus norvegicus [6] was “No significant effect”. Moreover, the inhibition in vivo at 50 mg/kg in the series with Rattus norvegicus [3] stood at 16%.
As to `CNc1ccccc1-c1ccccc1NC(=O)Cc1ccc(O)cc1`, in the series with Rattus norvegicus [1], the inhibition result was “No significant effect”. This molecule also yielded an inhibition in vivo at 200 mg/kg with Rattus norvegicus [2] of 17%.
Regarding `CCCNc1ccccc1-c1ccccc1NC(=O)Cc1ccc(Cl)cc1`, in the series on Rattus norvegicus [1], the inhibition entry is “No significant effect”. This molecule showed an inhibition in vivo at 200 mg/kg in the series on Rattus norvegicus [2] of 33%.
Take `CCN(CC)CCNc1ccccc1-c1ccccc1NC(=O)Cc1ccc([N+](=O)[O-])cc1`: the results for the inhibition in vivo at 200 mg/kg in the series with Rattus norvegicus [13] and in the series with Mus musculus were 54% and 34%, respectively. Moreover, the inhibition in vivo at 50 mg/kg in the series with Rattus norvegicus [9] was determined as 33%. The molecule further came in with an LD50 in series [10] of 1130 mg/kg. Further, the Reduction in the series with Rattus norvegicus [11] was 48%; in the series on Rattus norvegicus [12] it was 35%.
The molecule `CC(=O)Oc1ccccc1C(=O)O` [ASPIRIN] gave an inhibition in vivo at 200 mg/kg with Rattus norvegicus [2] of 40%. In addition, the inhibition in vivo at 50 mg/kg with Rattus norvegicus [3] was found to be 32%.
Turning to `COc1ccc(CC(=O)Nc2ccccc2-c2ccccc2NCCCN(C)C)cc1`, the inhibition result in the series with Rattus norvegicus [1] is “No significant effect”. This molecule also registered an inhibition in vivo at 200 mg/kg with Rattus norvegicus [2] of 16%.
In the series with Rattus norvegicus [13], `CCN(CC)CCNc1ccccc1-c1ccccc1NC(=O)Cc1ccccc1` gave an inhibition in vivo at 200 mg/kg of 17%. In addition, in the series on Rattus norvegicus [5], the inhibition result is “No significant effect”.
For the molecule `CCN(CC)CCNc1ccccc1-c1ccccc1NC(=O)Cc1ccc(N)cc1`, in the series with Rattus norvegicus [1], the inhibition result was “No significant effect”. For the same molecule, the inhibition in vivo at 200 mg/kg with Rattus norvegicus [2] was 33%.
